From ChEMBL document CHEMBL1944532, “Synthesis and evaluation of anticancer activity of some novel 6-aryl-2-(p-sulfamylphenyl)-pyridazin-3(2H)-ones” (Eur J Med Chem, 2012)
Activity calls are given as the source filed them. The calls are words filed in the database; no cut-off is given here.

Columns and labels:
SR = assay: Cytotoxicity against human SR cells assessed as cell growth at 10 uM after 48 hrs by SRB assay; type: functional; conditions: read-out: Activity
Outline: (§1)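 NCI primary one-dose screen at 10^-5 M against the full panel of about 60 human tumour cell lines, run to the NCI Drug Evaluation Branch protocol.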

NCI-H23 = assay: Cytotoxicity against human NCI-H23 cells assessed as cell growth at 10 uM after 48 hrs by SRB assay; type: functional; conditions: NCI-H23, 48 h, read-out: Activity
Outline: (§2)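 NCI primary single-dose screen at 10^-5 M against the full panel of about 60 human tumor cell lines. Cells were in RPMI-1640 with 5% fetal calf serum and 2 mM L-glutamine and preincubated 24 h. Compound was given in DMSO with 48 h exposure. Growth was estimated by sulforhodamine B protein assay.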

SF-295 = assay: Cytotoxicity against human SF295 cells assessed as cell growth at 10 uM after 48 hrs by SRB assay; type: functional; conditions: SF-295, 48 h, read-out: Activity; outline: as §2
SNB-19 [1] = assay: Cytotoxicity against human SNB19 cells assessed as cell growth at 10 uM after 48 hrs by SRB assay; type: functional; conditions: SNB-19, 48 h, read-out: Activity; outline: as §1
MDA-MB-435 = assay: Cytotoxicity against human MDA-MB-435 cells assessed as cell growth at 10 uM after 48 hrs by SRB assay; type: functional; conditions: MDA-MB-435, 48 h, read-out: Activity; outline: as §2
UACC-62 = assay: Cytotoxicity against human UACC62 cells assessed as cell growth at 10 uM after 48 hrs by SRB assay; type: functional; conditions: UACC-62, 48 h, read-out: Activity; outline: as §1
RXF 393 = assay: Cytotoxicity against human RXF393 cells assessed as cell growth at 10 uM after 48 hrs by SRB assay; type: functional; conditions: RXF 393, 48 h, read-out: Activity; outline: as §2
TK-10 = assay: Cytotoxicity against human TK10 cells assessed as cell growth at 10 uM after 48 hrs by SRB assay; type: functional; conditions: TK-10, 48 h, read-out: Activity; outline: as §1
BT-549 [2] = assay: Cytotoxicity against human BT549 cells assessed as cell growth at 10 uM after 48 hrs by SRB assay; type: functional; conditions: BT-549, 48 h, read-out: Activity
Outline: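 NCI primary single-dose screen at 10^-5 M against the ~60 human tumour cell line panel. Cells grown in RPMI-1640 with 5% fetal calf serum and 2 mM L-glutamine and pre-incubated 24 h before compound addition. Compound added from DMSO solution with 48 h exposure. Growth read by sulforhodamine B protein staining.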

HL-60(TB) = assay: Cytotoxicity against human HL-60(TB) cells after 48 hrs by SRB assay; type: functional; conditions: HL-60, 48 h
Outline: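 NCI 60-cell-line screen, five-dose assay: cells in RPMI1640 (printed "PMI1640") with 5% fetal calf serum and 2 mM L-glutamine, pre-incubated 24 h before compound addition. Compound in DMSO at 10-4, 10-5, 10-6, 10^-7 and 10^-8 M; continuous 48 h exposure. Growth estimated by sulforhodamine B protein assay; log GI50, TGI and LC50 derived from dose-response.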

HCT-116 = assay: Cytotoxicity against human HCT116 cells after 48 hrs by SRB assay; type: functional; conditions: HCT-116, 48 h
Outline: (§3)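 NCI ~60-line panel in RPMI-1640 with 5% fetal calf serum and 2 mM L-glutamine, pre-incubated 24 h. Compound in DMSO tested at five 10-fold concentrations (10^-4 to 10^-8 M) with 48 h continuous exposure. Growth measured by sulforhodamine B protein assay. GI50 (50% net growth inhibition), TGI (total inhibition) and LC50 (50% net cell death) derived from dose-response.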

SNB-19 [3] = assay: Cytotoxicity against human SNB19 cells after 48 hrs by SRB assay; type: functional; conditions: SNB-19, 48 h
Outline: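 NCI 60-cell-line five-dose screen. Cells were grown in 1640 medium with 5% fetal calf serum and 2 mM L-glutamine, with inoculum density set by cell line, and pre-incubated 24 h. Compound in DMSO was added at 10^-4 to 10^-8 M (10-fold steps) with 48 h continuous exposure. Growth was read by SRB protein assay, and GI50, TGI and LC50 were derived from dose-response.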

IGROV-1 = assay: Cytotoxicity against human IGROV1 cells after 48 hrs by SRB assay; type: functional; conditions: IGROV-1, 48 h; outline: as §3
OVCAR-3 = assay: Cytotoxicity against human OVCAR3 cells after 48 hrs by SRB assay; type: functional; conditions: OVCAR-3, 48 h
Outline: (§4)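 NCI five-dose screen on the ~60-line human tumor panel. Cells grown in RPMI-1640 with 5% fetal calf serum and 2 mM L-glutamine, seeded at line-dependent density and preincubated 24 h. Compound added from DMSO at 10-fold dilutions from 10^-4 to 10^-8 M, continuous exposure 48 h. Growth read by sulforhodamine B protein stain. GI50, TGI and LC50 derived per line.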

786-0 = assay: Cytotoxicity against human 786-0 cells after 48 hrs by SRB assay; type: functional; conditions: 786-0, 48 h; outline: as §3
CAKI-1 = assay: Cytotoxicity against human Caki1 cells after 48 hrs by SRB assay; type: functional; conditions: CAKI-1, 48 h; outline: as §3
MDA-MB-231 = assay: Cytotoxicity against human MDA-MB-231/ATCC cells after 48 hrs by SRB assay; type: functional; conditions: MDA-MB-231, 48 h; outline: as §4
BT-549 [4] = assay: Cytotoxicity against human BT549 cells after 48 hrs by SRB assay; type: functional; conditions: BT-549, 48 h; outline: as §3
[5] = Toxicity in ip dosed athymic nude mouse assessed as lethality after 2 weeks; type: organism-based; conditions: in vivo
Outline: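 Maximum tolerated dose determination in athymic nude mice. Single ip injection of 400, 200 or 100 mg/kg, one mouse per dose. Compound solubilized in DMSO. Feed and water ad libitum. Mice observed 2 weeks for body weight loss, lethality and other toxicity signs; sacrificed if weight loss exceeds 20%.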

SW-620 = assay: Antitumor activity against human SW620 cells implanted in mouse dosed qd for 4 days by formazan dye-based hollow fiber assay; type: functional, organism-based
Outline: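 Cells grown inside polyvinylidene fluoride hollow fibers; each line implanted into both intraperitoneal and subcutaneous compartments in mice. Compound given ip at two doses on a QD x 4 schedule. Fibers then recovered and viable cell mass measured by formazan dye conversion. Scored 2 per dose giving ≥50% reduction in viable cell mass (%T/C 50).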

With `CCc1ccc(-c2ccc(=O)n(-c3ccc(S(N)(=O)=O)cc3)n2)cc1` as the compound, how does the growth at 10 µM (SR) read?
Its growth at 10 µM is -11.9%.

And the growth at 10 µM (NCI-H23)?
The growth at 10 µM was 59.9%.

What about the growth at 10 µM (SF-295) of the same compound?
Its growth at 10 µM is 18.4%.

And the growth at 10 µM (SNB-19 [1])?
Its growth at 10 µM is 57.6%.

And the growth at 10 µM (MDA-MB-435)?
Its growth at 10 µM is -17.9%.

What about the growth at 10 µM (UACC-62) of the same compound?
Its growth at 10 µM is 38.5%.

And the growth at 10 µM (RXF 393)?
Its growth at 10 µM is -31.8%.

And the growth at 10 µM (TK-10)?
Its growth at 10 µM is 76.8%.

And the growth at 10 µM (BT-549 [2])?
Its growth at 10 µM is 7.69%.

What about the LC50 (HL-60(TB)) of the same compound?
The LC50 was > 100 µM.

What about the GI50 (HL-60(TB); read-out: GI50) of the same compound?
The GI50 was 0.376 µM.

And the GI50 (HL-60(TB); read-out: pGI50 (converted))?
Its GI50 is 0.38 µM.

What about the TGI (HL-60(TB); read-out: pTGI (converted)) of the same compound?
Its TGI is 3.02 µM.

What about the LC50 (concentration causing 50% net cell death) (HCT-116) of the same compound?
Its LC50 (concentration causing 50% net cell death) is > 100 µM.

What about the GI50 (HCT-116; read-out: GI50) of the same compound?
Its GI50 is 0.535 µM.

What about the GI50 (HCT-116; read-out: pGI50 (converted)) of the same compound?
The GI50 was 0.537 µM.

What about the TGI (HCT-116; read-out: pTGI (converted)) of the same compound?
The TGI was 19.1 µM.

And the LC50 (SNB-19 [3])?
Its LC50 is > 100 µM.

And the GI50 (SNB-19 [3]; read-out: GI50)?
The GI50 was 4.41 µM.

And the GI50 (SNB-19 [3]; read-out: pGI50 (converted))?
Its GI50 is 4.37 µM.

What about the TGI (SNB-19 [3]; read-out: pTGI (converted)) of the same compound?
The TGI was 36.3 µM.

What about the LC50 (IGROV-1) of the same compound?
Its LC50 is > 100 µM.

And the GI50 (IGROV-1; read-out: GI50)?
Its GI50 is 3.81 µM.

What about the GI50 (IGROV-1; read-out: pGI50 (converted)) of the same compound?
The GI50 was 3.8 µM.

What about the TGI (IGROV-1; read-out: pTGI) of the same compound?
Its TGI is > 100 µM.

What about the LC50 (OVCAR-3) of the same compound?
Its LC50 is > 100 µM.

What about the GI50 (OVCAR-3; read-out: GI50) of the same compound?
The GI50 was 0.429 µM.

And the GI50 (OVCAR-3; read-out: pGI50 (converted))?
The GI50 was 0.427 µM.

What about the TGI (OVCAR-3; read-out: pTGI) of the same compound?
Its TGI is > 100 µM.

What about the LC50 (50% net cell kill) (786-0) of the same compound?
Its LC50 (50% net cell kill) is > 100 µM.

What about the GI50 (786-0; read-out: GI50) of the same compound?
The GI50 was 10.2 µM.

What about the GI50 (786-0; read-out: pGI50 (converted)) of the same compound?
Its GI50 is 10.2 µM.

And the TGI (786-0; read-out: pTGI (converted))?
The TGI was 63.1 µM.

And the LC50 (concentration causing 50% net cell death) (CAKI-1)?
The LC50 (concentration causing 50% net cell death) was > 100 µM.

And the GI50 (CAKI-1; read-out: GI50)?
The GI50 was 2.73 µM.

And the GI50 (CAKI-1; read-out: pGI50 (converted))?
Its GI50 is 2.75 µM.

And the TGI (CAKI-1; read-out: pTGI)?
Its TGI is > 100 µM.

And the LC50 (MDA-MB-231)?
Its LC50 is > 100 µM.

What about the GI50 (MDA-MB-231; read-out: GI50) of the same compound?
Its GI50 is 12.1 µM.

What about the GI50 (MDA-MB-231; read-out: pGI50 (converted)) of the same compound?
Its GI50 is 12 µM.

What about the TGI (MDA-MB-231; read-out: pTGI) of the same compound?
Its TGI is > 100 µM.

And the LC50 (BT-549 [4])?
Its LC50 is 85.1 µM.

And the GI50 (BT-549 [4]; read-out: GI50)?
The GI50 was 0.756 µM.

And the GI50 (BT-549 [4]; read-out: pGI50 (converted))?
Its GI50 is 0.759 µM.

And the TGI (BT-549 [4]; read-out: pTGI (converted))?
Its TGI is 17.8 µM.

What about the MTD at 336 h [5] of the same compound?
The MTD at 336 h was 400 mg/kg.

And the Activity (SW-620)?
The Activity was “inactive”.
